Results of several laboratories.
Compare with care: the assays were run in different laboratories.
RPS6KA3 C-terminal kinase domain: Ribosomal protein S6 kinase alpha-3, C-terminal kinase domain (RPS6KA3, Homo sapiens, UniProt P51812)
RPS6KA3: Ribosomal protein S6 kinase alpha-3 (RPS6KA3, Homo sapiens, UniProt P51812)
RPS6KA3 N-terminal kinase domain: Ribosomal protein S6 kinase alpha-3, N-terminal kinase domain (RPS6KA3, Homo sapiens, UniProt P51812)

N[C@H]1CCN(c2nccc(-c3cnn4ncccc34)n2)C1 — remaining binding (RPS6KA3 C-terminal kinase domain; binding, competition with immobilised ligand; 1 µM): 40%
O=C1Nc2ccc(Cl)cc2C1=Cc1cc(Cl)c(O)c(Cl)c1 — remaining signal (RPS6KA3; cell-free assay; 0.5 µM): 96%
COCCOc1nc(-c2ccc(Cl)nc2)nc2c1CN(C(=O)c1ncn3ccccc13)CC2 — remaining binding (RPS6KA3 N-terminal kinase domain; cell-free assay, competition with immobilised ligand; 0.1 µM): 100%
CC(C)(C)c1nc(-c2cccc(NS(=O)(=O)c3c(F)cccc3F)c2F)c(-c2ccnc(N)n2)s1 — remaining activity (RPS6KA3; enzyme activity, inhibitor, radiometric; 1 µM): 77%
Cc1ccc(C(=O)Nc2ccc(CN3CCN(C)CC3)c(C(F)(F)F)c2)cc1C#Cc1cnc2cccnn12 — activity vs control (RPS6KA3; enzyme activity, inhibitor; 23.5 nM): 82%
Nc1nc(Nc2ccccc2)sc1C(=O)c1c(F)cccc1F — remaining activity (RPS6KA3; enzyme activity, inhibitor; 10 µM): 38%
Cc1cc(NC(=O)c2cccc3cc(-c4cccc5[nH]nc(N)c45)ccc23)ccc1F — activity vs control (RPS6KA3; enzyme activity, inhibitor; 0.1 µM): 131%
CCCS(=O)(=O)Nc1ccc(F)c(C(=O)c2c[nH]c3ncc(-c4ccc(Cl)cc4)cc23)c1F — inhibition (RPS6KA3; enzyme activity, inhibitor; 1 µM): < 10%
Clc1ccc(Nc2nnc(Cc3ccncc3)c3ccccc23)cc1 — remaining signal (RPS6KA3; cell-free assay; 0.5 µM): 101%
C[C@H](c1ccc(F)cc1)N(Cc1cccc(C(=O)O)c1)C(=O)c1cnc2ccccc2c1 — remaining binding (RPS6KA3 C-terminal kinase domain; cell-free assay, competition with immobilised ligand; 1 µM): 89%
COc1cc(Nc2cnc(C#N)c(O[C@H](C)CN(C)C)n2)ncc1-c1cnn(C)c1 — remaining activity (RPS6KA3; enzyme activity, inhibitor, radiometric; 10 µM): 34%
CN(C)c1nccc(-c2cnc3ncccn23)n1 — remaining binding (RPS6KA3 N-terminal kinase domain; binding, competition with immobilised ligand; 1 µM): 70%
FC(F)c1nc2ccccc2n1-c1nc(N2CCOCC2)nc(N2CCOCC2)n1 — remaining activity (RPS6KA3; enzyme activity, inhibitor; 10 µM): 83%
Cc1sc(C(=O)NC2COC2)cc1-n1cc(NC(=O)Nc2c(F)cccc2Cl)cn1 — remaining activity (RPS6KA3; enzyme activity, inhibitor; 10 µM): 73%
c1ccc(CNc2nc(N3CCOc4ccccc43)nc3c2CCCC3)cc1 — inhibition (RPS6KA3 N-terminal kinase domain; target engagement in cells, inhibitor, chemoproteomics; 20 mM): 3.3%
Cc1nc(N2CC[C@@H](O)C2)ncc1-c1cc(C(F)(F)F)cc2[nH]ncc12 — remaining binding (RPS6KA3 C-terminal kinase domain; binding, competition with immobilised ligand; 1 µM): 58%
CCOc1cc(-c2nncn2C)ccc1Nc1ncc2cc(C)nc(NCC(C)(C)C)c2n1 — inhibition (RPS6KA3; enzyme activity, inhibitor, FRET; 1 µM): 18%
CCOCCn1cc(C(=O)Nc2ccc(-n3nc(-c4cccnc4)cc3C(F)(F)F)cn2)ccc1=O — remaining binding (RPS6KA3 C-terminal kinase domain; cell-free assay, competition with immobilised ligand; 1 µM): 87%
CC1CCCN1c1nccc(-c2cnn3ncccc23)n1 (centres unmarked) — remaining binding (RPS6KA3 N-terminal kinase domain; binding, competition with immobilised ligand; 1 µM): 100%
COc1cc(/C=C/C(=O)CC(=O)/C=C/c2ccc(O)c(OC)c2)ccc1O — activity vs control (RPS6KA3; enzyme activity, inhibitor; 1 µM): 66%
Nc1ncnc2occ(-c3ccc(NC(=O)Nc4cc(C(F)(F)F)ccc4F)cc3)c12 — remaining signal (RPS6KA3 C-terminal kinase domain; cell-free assay, inhibitor; 20 µM): 100%
C[C@@H]1CCN(c2nccc(-c3cnn4ncccc34)n2)C1 — remaining binding (RPS6KA3 C-terminal kinase domain; binding, competition with immobilised ligand; 1 µM): 98%
Cn1cncc1C1=CN(c2ncnc3[nH]cnc23)CCS1 — inhibition (RPS6KA3; enzyme activity, inhibitor, radiometric; 50 nM): 12.3%
COc1ccc2c(c1)O[C@@H](c1ccc(OC)c(OC)c1)C[C@H]2NC(=O)C1(c2ccc3c(c2)OC(F)(F)O3)CC1 — remaining binding (RPS6KA3 C-terminal kinase domain; cell-free assay, competition with immobilised ligand; 1 µM): 100%
CCCOc1ccc(OC)c(F)c1C(=O)c1ccc(C(=O)N[C@@H]2CNC[C@H]2NC(=O)c2ccc3[nH]ncc3c2)cc1 — remaining activity (RPS6KA3; enzyme activity, inhibitor; 10 µM): 12%
CN(c1nccc(-c2cnn3ncccc23)n1)C1CC1 — remaining binding (RPS6KA3 N-terminal kinase domain; binding, competition with immobilised ligand; 1 µM): 100%
O=C(O)c1cc(-c2ccc(C3CCNCC3)cc2)c2ccc(-c3ccc(C(F)(F)F)cc3)cc2c1 — remaining binding (RPS6KA3 C-terminal kinase domain; cell-free assay, competition with immobilised ligand; 1 µM): 80%
CN(C)C1CCN(CC#Cc2nn(C3CCCC3)c3nc(NCc4ccccc4)ncc23)C1 (centres unmarked) — inhibition (RPS6KA3; enzyme activity, inhibitor, FRET; 10 µM): 15%
CCCOc1ccc([C@@H]2[C@@H](C(=O)O)[C@H](c3ccc4c(c3)OCO4)CN2CC(=O)Nc2c(CC)cccc2CC)cc1 — remaining binding (RPS6KA3 C-terminal kinase domain; cell-free assay, competition with immobilised ligand; 1 µM): 76%
Cc1ccc(Nc2nccc(N(C)c3ccc4c(C)n(C)nc4c3)n2)cc1S(N)(=O)=O — inhibition (RPS6KA3; enzyme activity, inhibitor; 10 µM): 56%
COc1cc(Cl)c(C(=O)N[C@@H](CN[C@H]2CC[C@@H](N)CC2)Cc2ccc(C#N)cc2)cc1-c1ccc(CN[C@H](C)c2ccc(C)cc2)o1 — remaining activity (RPS6KA3; enzyme activity, inhibitor; 1 µM): 72%
C[C@@H]1CCN(C(=O)CC#N)C[C@@H]1N(C)c1ncnc2[nH]ccc12 — remaining signal (RPS6KA3; cell-free assay, inhibitor; 0.5 µM): 97%
CNc1cc(Oc2cc(C(=O)Nc3cc(N4CCN(C)CC4)cc(C(F)(F)F)c3)ccc2C)ncn1 — inhibition (RPS6KA3 C-terminal kinase domain; target engagement in cells, inhibitor, chemoproteomics; Huh-7; 1 µM): -50.6%
O=C1NC(=O)c2cc(Nc3ccc(F)cc3)c(Nc3ccc(F)cc3)cc21 — remaining signal (RPS6KA3; cell-free assay; 0.5 µM): 118%
COc1ccnn2ncc(-c3ccnc(N(C)C)n3)c12 — remaining binding (RPS6KA3 C-terminal kinase domain; binding, competition with immobilised ligand; 1 µM): 100%
CCN(CC)c1ccc(C2=NNC(=O)CC2C)cc1[N+](=O)[O-] (centres unmarked) — remaining activity (RPS6KA3; enzyme activity, inhibitor; 10 µM): 100%
CNC(=O)c1cc(Oc2ccc(NC(=O)Nc3ccc(Cl)c(C(F)(F)F)c3)cc2)ccn1 — inhibition (RPS6KA3; enzyme activity, inhibitor; 10 µM): 46%
FC(F)(F)Oc1cccc(-c2cnc3ccc(-c4ccncc4)nn23)c1 — activity vs control (RPS6KA3; enzyme activity, inhibitor, radiometric; 5 µM): 98%
COc1ccc2c(O[C@@H]3C[C@H]4C(=O)N[C@]5(C(=O)O)CC5/C=C\CCCCC[C@H](NC(=O)OC5CCCC5)C(=O)N4C3)cc(-c3csc(NC(=O)C(C)C)n3)nc2c1C (some centres unmarked) — remaining binding (RPS6KA3 N-terminal kinase domain; cell-free assay, competition with immobilised ligand; 1 µM): 100%
COc1cc2ncnc(Nc3ccc(Oc4ccccc4)c(C)c3C)c2cc1OC — inhibition (RPS6KA3; enzyme activity, inhibitor; 1 µM): -1%
CC/C(=N\NC(=O)NCc1cccc(O)c1)c1ccc(O)c(C)c1O — inhibition (RPS6KA3; enzyme activity, inhibitor; 0.1 µM): 79.5%
